In ChEMBL document CHEMBL3627654, “Ring substitution influences oxidative cyclisation and reactive metabolite formation of nordihydroguaiaretic acid analogues” (Bioorg Med Chem, 2015):

What was measured:
[1] = Drug degradation in phosphate citric acid buffer at pH 7.4 at 37 degC at 0.5 mM by HPLC-UV analysis; assay type: physicochemical; settings: pH 7.4, 500 µM
Procedure, shortened: (§1)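 Aliquots over time quenched to pH 1.5 with HCl, quantified by HPLC against standard curves (peak area ratio to DMPA). k from slope of ln(C/Co) versus time, pseudo-first-order; half-life derived.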

[2] = Drug degradation in 0.5M phosphate citric acid buffer at 0.5 mM at pH 7.4 at 37 degC by HPLC-UV analysis; assay type: physicochemical; settings: pH 7.4, 500 µM; procedure, shortened: as §1
[3] = Stability of compound assessed as formation of 5,6,7,8-Tetrahydro-dibenzo[a,c]cyclooctene-2,3,10,11-tetraol in phosphate citric acid buffer at pH 7.4 at 37 degC by HPLC-UV analysis relative to NDGA; assay type: physicochemical
Procedure, shortened: (§2)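 Formation rate of the dibenzocyclooctadiene inferred from loss of the parent substrate (0.5 mM, DMPA internal standard) in phosphate–citric acid buffer (0.5 M, pH 7.4) at 37 °C. Aliquots acidified to pH 1.5 with HCl and analysed by HPLC; first-order k from ln(C/Co) versus time, relative rate versus NDGA.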

[4] = Stability of compound assessed as level of starting material at 37 degC for 6 hrs in absence of glutathione; assay type: physicochemical; settings: read-out: Stability
Procedure, shortened: (§3)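 Substrate and DMPA internal standard, 0.5 mM each, incubated in phosphate–citrate buffer (0.5 M, pH 7.4) at 37 °C for 6 h with or without 20-fold excess glutathione. Samples acidified to pH 1.5 and analysed directly by HPLC and ESI-MS. Relative percentage of starting material, cyclised product and adduct reported.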

[5] = Half life of the compound in 0.5M phosphate citric acid buffer at 0.5 mM at pH 7.4 at 37 degC by HPLC-UV analysis; assay type: ADME; procedure, shortened: as §1
[6] = Stability of compound assessed as level of starting material at 37 degC for 6 hrs in presence of 20 fold excess of glutathione; assay type: physicochemical; settings: read-out: Stability; procedure, shortened: as §3
[7] = Stability of compound in 0.5M phosphate citric acid buffer assessed as autoxidative conversion at 0.1 mM at pH 7.4 at 37 degC for 90 mins by HPLC-UV analysis; assay type: physicochemical; settings: pH 7.4, 1.5 h, 100 µM
Procedure, shortened: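 Incubated 90 min at 37 °C. Dibenzocyclooctadiene formation monitored by HPLC, with products examined by MS and NMR. NDGA served as positive control.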

[8] = Stability of compound assessed as formation of 5,6,7,8-Tetrahydro-dibenzo[a,c]cyclooctene-2,3,10,11-tetraol in phosphate citric acid buffer at pH 7.4 at 37 degC by HPLC-UV analysis; assay type: physicochemical; procedure, shortened: as §2
[9] = Stability of compound in 0.5M phosphate citric acid buffer assessed as drug degradation at 0.5 mM at pH 7.4 at 37 degC for 48 hrs by HPLC-UV analysis; assay type: physicochemical; settings: read-out: Drug degradation; procedure, shortened: as §1
[10] = Drug degradation in phosphate citric acid buffer at pH 7.4 at 37 degC by HPLC-UV analysis relative to cNDGA; assay type: physicochemical
Procedure, shortened: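 Cyclised dibenzocyclooctadiene derivative (0.5 mM) with DMPA internal standard incubated in phosphate–citric acid buffer (0.5 M, pH 7.4) at 37 °C; aliquots acidified to pH 1.5 and parent loss followed by HPLC. First-order rate constant from ln(C/Co) versus time, expressed relative to cNDGA.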

[11] = Stability of compound assessed as formation of cNDGA in phosphate citric acid buffer at pH 7.4 at 37 degC by HPLC-UV analysis; assay type: physicochemical; procedure, shortened: as §2
[12] = Dissociation constant, pKa of compound; assay type: physicochemical

K [2] [×10⁻⁵ /s] | half-life at 500 µM [5] [min] | Structure (SMILES) | Drug metabolism [7] | other results
 |  | CC1Cc2cc(O)c(O)cc2-c2cc(O)c(O)cc2CC1C (centres undefined) |  | K [1]: 0.47 ×10⁻⁵ /s
13.1 | 88.2 | Oc1ccc(CCCCc2ccc(O)c(O)c2)cc1O | metabolite_detected | Ratio [3]: 3.1; remaining at 6 h [4]: 8.52%; remaining at 6 h [6]: 95.5%; K [8]: 8.7 ×10⁻⁵ /s
4.56 | 253 | CC(Cc1ccccc1)C(C)Cc1ccc(O)c(O)c1 (centres undefined) | metabolite_detected | 
3.5 | 329 | COc1cc(CC(C)C(C)Cc2ccccc2)ccc1O (centres undefined) | metabolite_detected | 
 |  | CC(Cc1cccc(O)c1)C(C)Cc1cccc(O)c1 (centres undefined) | metabolite_detected | degraded at 48 h, 500 µM [9]: < 5%
4.11 | 281 | COc1ccc(CC(C)C(C)Cc2ccc(OC)c(O)c2)cc1O (centres undefined) | metabolite_detected | 
 |  | Oc1cc2c(cc1O)-c1cc(O)c(O)cc1CCCC2 |  | K [1]: 1.75 ×10⁻⁵ /s; Ratio [10]: 3.7
4.16 | 277 | COc1ccc(CC(C)C(C)Cc2ccc(O)c(O)c2)cc1OC (centres undefined) | metabolite_detected | 
2.87 | 402 | COc1cc(CC(C)C(C)Cc2ccc(O)c(OC)c2)ccc1O (centres undefined) [DIHYDROGUAIARETIC ACID] | metabolite_detected | 
4.88 | 236 | CC(Cc1ccc(O)c(O)c1)C(C)Cc1ccc(O)c(O)c1 (centres undefined) [NORDIHYDROGUAIARETIC ACID] | metabolite_detected | remaining at 6 h [4]: 66.9%; remaining at 6 h [6]: 87.1%; K [11]: 2.78 ×10⁻⁵ /s; pKa [12]: 9.3
